# Experiments:
# [1] = tested on: lung adenocarcinoma H1650; experiment: MTT assay, H1650; format: cell-based; settings: Homo sapiens, NCI-H1650, 24 h, read-out: IC50 ± S.D. H1650
# How it was run: (§1)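 Cell lines from ATCC were seeded at 10^4 cells per well in 100 μL medium. They were exposed to the test compound for 24 h at 37 °C under 5% CO2. Then 10 μL MTT (5.0 mg mL−1) was added for 4 h at 37 °C. Cells were lysed in isopropanol/conc. HCl/Triton X100 for 10 min at room temperature with shaking. Formazan was read at 570 nm, in triplicate.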
# [2] = tested on: human promyelocytic leukemia HL-60; experiment: MTT assay, HL-60; format: cell-based; settings: read-out: IC50 ± S.D. HL-60, 24 h, mean of 3 independent experiments
# How it was run: as §1
# [3] = tested on: human colon adenocarcinoma HT-29; experiment: MTT assay, HT-29; format: cell-based; settings: read-out: IC50 ± S.D. HT-29, 24 h, mean of 3 independent experiments
# How it was run: as §1
# PIM-1 = PIM-1 (Homo sapiens, UniProt P11309); experiment: PIM-1 kinase assay; format: biochemical
# PIM-2 = PIM-2 (Homo sapiens, UniProt Q9P1W9); experiment: PIM-2 kinase assay; format: biochemical
# How it was run: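 Luminescent ADP-Glo readout of ADP formed. Enzyme, substrate, ATP and inhibitor were diluted in kinase buffer, with 5% DMSO as vehicle. The kinase reaction ran 60 min at room temperature. ADP-Glo Reagent was then added for 40 min, followed by Kinase Detection Reagent for 30 min, both at room temperature, before luminescence was recorded.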
# PIM-3 = PIM-3 (Homo sapiens, UniProt Q86V86); experiment: PIM-3 kinase assay; format: biochemical
# How it was run: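 Radiometric filter assay. Active PIM-3 was mixed with substrate (1 mg mL−1 stock) and started with [33P]-ATP cocktail (250 μM ATP stock), then held 15 min at 30 °C. Aliquots were spotted onto P81 phosphocellulose, washed three times for about 10 min each in 1% phosphoric acid, and scintillation-counted. A no-substrate blank was subtracted. Kinase specific activity came from corrected cpm, ATP specific activity, time and enzyme amount.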
# PIM-1 kinase = settings: read-out: IC50 against PIM-1 kinase enzyme; cited from earlier work
# PIM-2, sequence (Q9P1W9 whole entry): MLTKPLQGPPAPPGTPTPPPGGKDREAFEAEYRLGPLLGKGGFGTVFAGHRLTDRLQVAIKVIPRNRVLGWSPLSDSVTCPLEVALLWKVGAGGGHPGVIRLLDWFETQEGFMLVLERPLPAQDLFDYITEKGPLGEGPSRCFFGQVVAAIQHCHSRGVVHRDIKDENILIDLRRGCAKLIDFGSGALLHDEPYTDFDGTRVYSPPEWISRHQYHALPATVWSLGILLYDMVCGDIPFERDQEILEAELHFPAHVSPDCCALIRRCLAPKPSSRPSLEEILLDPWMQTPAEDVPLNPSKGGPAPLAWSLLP
# PIM-1, sequence (P11309 whole entry): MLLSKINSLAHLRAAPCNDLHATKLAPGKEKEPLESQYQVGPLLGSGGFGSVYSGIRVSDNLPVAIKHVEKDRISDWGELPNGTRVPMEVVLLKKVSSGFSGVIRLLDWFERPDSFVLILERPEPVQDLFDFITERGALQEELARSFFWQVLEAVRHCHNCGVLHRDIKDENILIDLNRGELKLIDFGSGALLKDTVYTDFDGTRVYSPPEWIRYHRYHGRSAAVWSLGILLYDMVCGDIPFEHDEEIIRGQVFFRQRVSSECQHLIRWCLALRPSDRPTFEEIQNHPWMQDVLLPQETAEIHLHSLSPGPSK
IC50 [1] [nM],IC50 (PIM-2) [nM],IC50 (PIM-3) [nM],SMILES,also measured
> 100000,,,"COc1ccc(/C=C/C(=O)CC2(O)C(=O)Nc3cc(Br)ccc32)cc1 (centres unmarked) [Compound 4, (E)-6-bromo-3-hydroxy-3-(4-(4-methoxyphenyl)-2-oxobut-3-enyl) indolin-2-one]",
> 100000,,,"COc1ccc(/C=C/C(=O)/C=C2/C(=O)Nc3cc(Br)ccc32)cc1 [Compound 5, (E)-6-bromo-3-((E)-4-(4-methoxyphenyl)-2-oxobut-3-enylidene)indolin-2 one]",IC50 [2]: 1400 nM; IC50 [3]: 1700 nM
> 100000,220 ± 10,360 ± 12,"COc1ccc(/C=C/C(/C=C2/C(=O)Nc3cc(Br)ccc32)=N\O)cc1 [Compound 6, (E)-6-bromo-3-((2E,3E)-2-(hydroxyimino)-4-(4-methoxyphenyl)but-3-enylidene)indolin-2-one]",IC50 (PIM-1): 470 ± 13 nM
,,,"Nc1nccc(-c2c[nH]c3ccc(Br)cc23)n1 [Meridianin C, 4-(5-bromo-1H-indol-3-yl)pyrimidin-2-amine]",IC50 (PIM-1 kinase): 1440 nM
,640 ± 10,830 ± 13,"O=c1c(O)c(-c2ccc(O)c(O)c2)oc2cc(O)cc(O)c12 [Querecitin, quercetin, reference compound]",
